Data taken from ChEMBL document CHEMBL1136003, “2-Amino-3-aroyl-4,5-alkylthiophenes: agonist allosteric enhancers at human A(1) adenosine receptors” (J Med Chem, 2002).

How the values were obtained:
[1] = target: T1, Adenosine receptor A1 (Homo sapiens) (UniProt P30542); experiment: Allosteric enhancer activity score measured by its ability to stabilize the agonist-receptor-G protein ternary complex at a concentration of 100 uM; format: functional
T1 sequence (whole entry): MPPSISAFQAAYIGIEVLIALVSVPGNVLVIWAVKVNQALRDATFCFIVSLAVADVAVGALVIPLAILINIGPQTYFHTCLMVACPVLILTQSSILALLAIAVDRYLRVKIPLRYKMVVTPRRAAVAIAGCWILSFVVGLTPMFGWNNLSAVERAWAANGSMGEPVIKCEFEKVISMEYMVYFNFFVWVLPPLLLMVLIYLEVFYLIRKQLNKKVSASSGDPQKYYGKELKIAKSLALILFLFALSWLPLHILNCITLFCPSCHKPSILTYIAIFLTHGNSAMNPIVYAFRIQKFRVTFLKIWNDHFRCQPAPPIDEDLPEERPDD
Summary of the method: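 Candidate enhancer added (100 µM) for 5 min, then dissociation started with 8-cyclopentyltheophylline plus GTPγS. Residual bound agonist after 10 min counted by filtration. Score = 100 × (B − Bo)/(Beq − Bo).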

[2] = target: T1, Adenosine receptor A1 (Homo sapiens); experiment: Inhibition of [3H]CPX binding to membrane of CHO-K cells stably expressing human adenosine A1 receptors.; format: cell membranes; parameters: concentration or dose not given beside the values; conditions: concentration not given here
Summary of the method: (§1)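 Triplicate assays with membranes (15 µg protein) from CHO-K cells expressing human A1AR. Buffer was 10 mM HEPES pH 7.4 with 1 mM EDTA, adenosine deaminase 1 u/mL, [3H]CPX (4 nM in membrane aliquot), and enhancer added as 200 µM in 10% DMSO. Footnote gives enhancer at 100 µM. NECA defined nonspecific binding. Incubated 3 h at room temperature, then filtered and counted.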

[3] = target: T1, Adenosine receptor A1 (Homo sapiens); experiment: Inhibition of [3H]CPX binding to CHO-K cell membrane expressing human Adenosine A1 receptor; format: cell membranes; parameters: concentration or dose not given beside the values; conditions: concentration not given here; summary of the method: as §1

Row | SMILES | AE Score [1] | inhibition [2] | inhibition [3]
1 | Nc1sccc1C(=O)c1ccc(Br)cc1 | 0.8% | – | –
2 | Nc1sc2c(c1C(=O)c1ccccc1)CCCC2 | 19% | 42% | –
3 | Cc1sc(N)c(C(=O)c2cccc(F)c2)c1C | 0% | – | –
4 | Cc1sc(C(=O)O)c(C(=O)c2cccc(C(F)(F)F)c2)c1C | 0% | – | –
5 | Nc1sc2c(c1C(=O)c1ccc(Br)cc1)CCCCC2 | 86% | 7% | –
6 | N#Cc1ccc(C(=O)c2c(N)sc3c2CCCC3)cc1 | 19% | 21% | –
7 | CCOC(=O)c1c(N)sc2c1CCCC2 | 3.5% | 53% | –
8 | Nc1sc2c(c1C(=O)c1ccc(F)cc1)CCCC2 | 17% | 56% | –
9 | Nc1sccc1C(=O)c1cccc(Cl)c1 | 0% | – | –
10 | Nc1sc2c(c1C(=O)c1ccc(I)cc1)CCCCC2 | 96% | 9% | –
11 | Nc1sc2c(c1C(=O)c1ccc(I)cc1)CCCC2 | 86% | 62% | –
12 | Nc1sc2c(c1C(=O)c1cccc(Br)c1)CCC2 | 68% | – | 36%
13 | Nc1sc2c(c1C(=O)c1ccc(Cl)cc1)CCC2 | 70% | – | –
14 | COc1cccc(C(=O)c2c(N)sc3c2CCCCC3)c1 | 99% | 13% | –
15 | Cc1cc(C)c(C(=O)c2c(N)sc(C)c2C)c(C)c1 | 0% | – | –
16 | Nc1sc2c(c1C(=O)c1ccc(C3CCCCC3)cc1)CCCCC2 | 77% | – | –
17 | Nc1sc2c(c1C(=O)c1cccc(Cl)c1)CCCC2 | 70% | – | 78%
18 | Nc1sc2c(c1C(=O)c1cccc(F)c1)CCCC2 | 22% | – | 35%
19 | Cc1sc(N)c(C(=O)c2ccc(-c3ccccc3)cc2)c1C | 12% | – | –
20 | Cc1ccc(C(=O)c2c(N)sc3c2CCCC3)cc1 | 19% | 36% | –

Row | SMILES | AE Score [1] | inhibition [2] | inhibition [3]
21 | Cc1sc(C(=O)O)c(C(=O)c2ccc(-c3ccccc3)cc2)c1C | 0% | – | –
22 | Nc1sc2c(c1C(=O)c1cccc(Br)c1)CCCCC2 | 78% | 7% | –
23 | Nc1sccc1C(=O)c1ccc2ccccc2c1 | 3.2% | – | –
24 | Cc1sc(N)c(C(=O)c2cccc(Br)c2)c1C | 16% | – | –
25 | Nc1sc2c(c1C(=O)c1ccccc1)CCC2 | 20% | – | 56%
26 | Nc1sccc1C(=O)c1cccc(Br)c1 | 0.2% | – | –
27 | Nc1sc2c(c1C(=O)c1ccc(-c3ccccc3)cc1)CCCCC2 | 88% | – | –
28 | Nc1sc2c(c1C(=O)c1cccc(Cl)c1)CCC2 | 13% | – | 56%
29 | Nc1sc2c(c1C(=O)c1ccc(Br)cc1)CCC2 | 62% | – | 20%
30 | Nc1sc2c(c1C(=O)c1cccc(Br)c1)CCCC2 | 49% | – | 49%
31 | Nc1sc2c(c1C(=O)c1ccc(F)cc1)CCCCC2 | 22% | – | –
32 | Cc1sc(N)c(C(=O)c2cccc(C(F)(F)F)c2)c1C | 19% | – | 42%
33 | Cc1sc(C(=O)O)c(C(=O)c2ccccc2)c1C | 0% | – | –
34 | Nc1sccc1C(=O)c1cccc(F)c1 | 0% | – | –
35 | CCOC(=O)c1c(N)sc2c1CCC2 | 0.4% | – | 58%
36 | CCOC(=O)c1c(N)sc2c1CCCCC2 | 0.3% | 38% | –
37 | Nc1sc2c(c1C(=O)c1ccccc1)CCCCC2 | 13% | 68% | –
38 | Nc1sc2c(c1C(=O)c1ccc(-c3ccccc3)cc1)CCCC2 | 33% | – | –
39 | Nc1sc2c(c1C(=O)c1ccc(Cl)cc1)CCCC2 | 68% | 69% | –
40 | Nc1sc2c(c1C(=O)c1cccc(F)c1)CCC2 | 16% | – | –

Row | SMILES | AE Score [1] | inhibition [2] | inhibition [3]
41 | Nc1sc2c(c1C(=O)c1cccc3ccccc13)CCCCC2 | 81% | – | –
42 | Nc1sccc1C(=O)c1ccc(F)cc1 | 0% | – | –
43 | Nc1sc2c(c1C(=O)c1cccc(Cl)c1)CCCCC2 | 65% | 10% | –
44 | Cc1sc(N)c(C(=O)c2cccc(Cl)c2)c1C | 14% | – | –
45 | Nc1sc2c(c1C(=O)c1ccc3ccccc3c1)CCCC2 | 86% | – | –
46 | Nc1sc2c(c1C(=O)c1ccc(Cl)cc1)CCCCC2 | 65% | – | –
47 | Nc1sc2c(c1C(=O)c1ccc(C3CCCCC3)cc1)CCCC2 | 99% | 47% | –
48 | Cc1sc(N)c(C(=O)c2ccccc2)c1C | 9% | – | –
49 | Nc1sccc1C(=O)c1ccc(Cl)c(Cl)c1 | 1.7% | – | –
50 | Nc1sc2c(c1C(=O)c1ccc(F)cc1)CCC2 | 22% | – | 40%
51 | Nc1sc2c(c1C(=O)c1ccc3ccccc3c1)CCCCC2 | 75% | – | –
52 | Nc1sc2c(c1C(=O)c1ccc(Br)cc1)CCCC2 | 83% | 61% | –
53 | COc1ccc(C(=O)c2c(N)sc3c2CCCCC3)cc1 | 85% | – | –
54 | Nc1sccc1C(=O)c1ccc(Cl)cc1 | 0% | – | –
55 | Nc1sc2c(c1C(=O)c1ccc(-c3ccccc3)cc1)CCC2 | 38% | – | –
56 | Nc1sc2c(c1C(=O)c1cccc(I)c1)CCCCC2 | 86% | – | –
57 | Nc1sccc1C(=O)c1ccccc1 | 0.2% | – | 15%
58 | Nc1sc2c(c1C(=O)c1ccc3ccccc3c1)CCC2 | 31% | 21% | –
59 | Cc1cccc(C(=O)c2c(N)sc(C)c2C)c1 | 18% | – | –
